Many of the other results were omitted from the sample, so hits are more common in it than they were.
MDM2 E3 inh: inhibitors of human Mdm2 E3 ubiquitin ligase; Q00987; cell-based MDM2 ubiquitination luciferase reporter, 2 h; 0 = plate control, 100 = twice control, blank-subtracted; signal enhancement, % at 5 µM; 210,000 compounds, 0.11% hits; AID 1230;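 active means signal enhancement of 30% or more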;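 further: luminescence tracks abundance of the self-degrading MDM2-luciferase fusion protein; higher signal means inhibition of MDM2 E3 ligase activity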
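test system = mammalian cells stably expressing self-ubiquitinating, self-degrading MDM2 E3–luciferase fusion | quantity = 2000 cells/well | incubation = cell settling 4 h, compound treatment 2 h, both 37 °C | signal = luminescence with SteadyLite reagent, 15 min at room temperature | evaluation = % enhancement relative to plate controls after blank subtraction | benchmarks = plate controls and plate blanks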
S1P4 ag: human S1P4 receptor agonism | activation, % at 4.98 µM | S1P4-expressing cell line, agonist reporter assay | 220,000 compounds, 0.35% hits | O95977; in the data active means activation above about 11%;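 further: 0% = DMSO vehicle and 100% = reference agonist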
S1P3 antag: blocks the human S1P3 receptor | Q99500 | CHO S1P3 NFAT-BLA reporter, FRET fluorescence, antagonist mode | inhibition, % at 4.98 µM | 170,000 compounds, 0.27% hits;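 active means inhibition above the plate cutoff, the mean inhibition of test wells on that plate plus 3 SD, cut at about 28% in these data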;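 further: cells challenged with S1P at its EC80 of 0.8 µM; blue over green emission ratio from cleaved BLA substrate after 4 h stimulation; 0% = S1P-stimulated wells and 100% = unstimulated DMSO-only wells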
Target sequence (Q99500 whole entry, looked up): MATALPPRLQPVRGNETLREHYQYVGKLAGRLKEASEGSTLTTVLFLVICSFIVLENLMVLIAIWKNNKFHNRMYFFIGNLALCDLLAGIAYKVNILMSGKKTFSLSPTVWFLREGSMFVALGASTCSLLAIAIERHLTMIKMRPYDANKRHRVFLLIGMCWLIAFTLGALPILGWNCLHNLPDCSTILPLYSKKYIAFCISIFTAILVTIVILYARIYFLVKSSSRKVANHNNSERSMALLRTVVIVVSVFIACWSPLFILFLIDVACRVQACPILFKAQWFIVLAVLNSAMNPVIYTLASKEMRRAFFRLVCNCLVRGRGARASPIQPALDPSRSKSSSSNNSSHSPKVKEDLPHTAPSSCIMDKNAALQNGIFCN
L major viab: Leishmania major promastigote growth inhibition; AID 1063; inhibition, % at 10 µM; 200,000 compounds, 9% hits; Leishmania major promastigotes, resazurin fluorescence viability; in the data active means inhibition above about 50%;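 further: promastigotes grown with compound for 44 hours at 28 °C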
S1P4 antag: antagonists of human S1P4 receptor; O95977; S1P4-expressing cells, antagonist mode, reporter read-out; inhibition, % at 4.98 µM; 220,000 compounds, 0.26% hits; AID 1510; in the data active means inhibition above about 29%;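 further: 0% = wells stimulated with agonist and 100% = vehicle wells without agonist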
The depositor's hits bear a star; nt = not tested or not shown.

SMILES | MDM2 E3 inh | S1P4 ag | S1P3 antag | L major viab | S1P4 antag
CCOc1ccc(S(=O)(=O)NCCCN2CCOCC2)c2ccccc12 | -13 | 1 | -16 | 85* | 10
CC1(c2nnc(-c3ccncc3)o2)CC(c2ccc([N+](=O)[O-])cc2)=NO1 (stereo unspecified) | -4 | nt | nt | nt | nt
COc1ccc(-c2nc(-c3cccc([N+](=O)[O-])c3O)cc(=O)o2)cc1OC | -10 | 3 | -13 | -6 | -19
CCC(C)OC(=O)C1=C(C)OC23OC(N)=C(C#N)C12C(=O)c1ccccc13 (stereo unspecified) | 11 | 0 | nt | 86* | -4
O=C(NC1=NCCS1)c1ccc([N+](=O)[O-])cc1Cl | -14 | 0 | 8 | -5 | -9
OCCNCCCCOc1ccc(OCc2ccccc2)cc1 | -23 | 0 | -7 | 100* | -22
COc1cc(Cl)c(C)cc1NC(C)C(=O)Nc1cc(C(F)(F)F)ccc1N1CCOCC1 (stereo unspecified) | 0 | 1 | 17 | 6 | -11
O=C(COc1ccc2c(c1)CCC2)N1CCc2ccccc21 | 3 | -2 | -9 | 52* | -16
Cc1ccc(-c2nn(C)c(=O)c3ccccc23)cc1S(=O)(=O)NCCN1CCOCC1 | -24 | -1 | 9 | 65* | 10
Cc1ccc(C(OCC(O)CNC(C)c2ccccc2)c2ccccc2)cc1 (stereo unspecified) | -7 | -1 | 1 | 77* | -14
CC1(C)N([O-])C2=C(CCCC2)[N+]1=O | -15 | 0 | -16 | -4 | -10
O=C(N/N=C/c1cn(-c2ccccc2)nc1-c1cc2ccccc2o1)c1cccnc1 | -5 | 0 | 4 | 97* | -9
O=C(OCC(=O)c1c[nH]c2ccccc12)c1ccc([N+](=O)[O-])s1 | 4 | 0 | -11 | 100* | -12
CCN(CC)CCNCc1cc(Br)ccc1OCC(=O)NCc1ccccc1 | 0 | -1 | -11 | 13 | -2
O=C(NCC1CCCO1)c1csc(Nc2cccc3ccccc23)n1 (stereo unspecified) | 11 | -1 | -14 | 16 | -6
O=C1CCC/C(=N/NC(=O)C2CCN(S(=O)(=O)c3cccs3)CC2)C1 | -9 | 0 | -9 | -4 | 8
O=C(CC1NCCNC1=O)Nc1cccc([N+](=O)[O-])c1 (stereo unspecified) | -7 | 0 | -16 | -6 | -13
COc1ccccc1NS(=O)(=O)c1cc(NC(=O)/C=C/c2cccs2)ccc1N1CCOCC1 | -18 | -1 | -3 | 99* | -4
CSCc1nc2scc(-c3ccccc3)c2c(=O)[nH]1 | -94 | -4 | -4 | 18 | -1
O=C(Nc1cc(SCCO)cc([N+](=O)[O-])c1)c1ccco1 | 3 | 2 | -19 | 61* | 0
Cc1cccc(Nc2ncnc3ccc(Br)cc23)c1 | -11 | 2 | 22 | 56* | -1
Cc1cc(O)c(-c2cc(C(=O)NCc3ccc4c(c3)OCO4)[nH]n2)cc1C | -12 | 0 | 0 | 0 | -12
CN(C)CCNCc1ccc(OC2CCCC2)cc1 | -4 | -1 | nt | 50* | 6
Cc1nn(C)cc1C(C(=O)NC1CCCCC1)N(Cc1ccc(F)cc1)C(=O)c1cnccn1 (stereo unspecified) | -6 | 0 | -5 | 2 | 1
COc1ccc(C)cc1S(=O)(=O)Nc1cc(Cl)ccc1Cl | -1 | 1 | nt | 3 | -7
SMILES | MDM2 E3 inh | S1P4 ag | S1P3 antag | L major viab | S1P4 antag
CCn1c(SCC(=O)Nc2nccs2)nnc1-c1ccccc1 | -3 | 2 | 8 | 2 | 9
OCC1(Cc2ccccc2)CCN(Cc2cnc(-c3ccc(Cl)cc3)nc2)CC1 | -10 | 1 | 6 | -4 | -17
CC1(C)CC(=O)C2=C(C1)N=c1s/c(=C/c3ccc(F)c(F)c3)c(=O)n1C2c1ccc(F)cc1 (stereo unspecified) | -4 | 0 | nt | 100* | -5
Cc1ccc(C(c2c(C)n(C)n(-c3ccccc3)c2=O)c2c(C)n(C)n(-c3ccccc3)c2=O)s1 | -12 | -3 | -11 | 94* | 5
O=C(Nc1nc(-c2ccccc2)cs1)c1ccc(S(=O)(=O)N2CCc3ccccc32)cc1 | nt | 0 | 4 | 99* | 8
CCOc1ccc(NC(=O)c2ccccc2NS(=O)(=O)c2ccc(F)cc2)c([N+](=O)[O-])c1 | -7 | 4 | -4 | 71* | -13
COc1cc(N/N=C/c2ccccc2O)ncn1 | 3 | 0 | 1 | 82* | -14
CCNc1nc(NC(C)C)nc(N(C#N)C(C)C(=O)N(CC)CC)n1 (stereo unspecified) | -4 | 0 | -16 | nt | -8
Cc1cc(C(=O)N/N=C/c2cccs2)n[nH]1 | -18 | 1 | -10 | 3 | -15
CN1CCN(NS(=O)(=O)c2ccc(Cl)s2)CC1 | -12 | -1 | 4 | 55* | 10
CCc1cccc(NC(=O)C2CCN(S(=O)(=O)c3c(C)noc3C)CC2)c1 | -16 | 1 | 11 | 64* | 0
O=CN/C=C/c1cc(O)ccc1O | 9 | 1 | -10 | nt | 21
O=C(Nc1ccc(OCC(F)(F)C(F)F)c(C(F)(F)F)c1)c1ccccc1O | -15 | 3 | nt | 100* | -3
O=C(c1ccccc1)N1CCN(CC2CC=CCC2)CC1 (stereo unspecified) | -8 | 1 | 11 | 70* | -23
Cc1cc(C(=O)N/N=C/C=C/c2ccccc2)n[nH]1 | -11 | 0 | 0 | nt | -4
CCOC(=O)CC(NC(=O)Cc1ccc(F)cc1)c1ccccc1Cl (stereo unspecified) | -11 | 0 | 3 | 34 | -19
Cc1cc(C(=O)OCC(=O)NCCC(C)C)c2ccccc2n1 | -2 | -1 | nt | -6 | 4
CCCC(=O)NC(C)c1nc2ccccc2n1C(C)C (stereo unspecified) | -8 | -1 | -7 | -7 | -1
O=C(CSc1nc2nn(-c3ccccc3)c(=O)c-2c2n1CCCCC2)NCCc1ccccc1 | 7 | 1 | -15 | -2 | -10
C=CCOc1ccc(CNC(C)(C)CO)cc1OC | -9 | -3 | nt | -5 | -8
O=C(C1=C[C@@H](C2CCCCC2)C[C@@H](OCc2ccc(CO)cc2)O1)N1CCN(Cc2ccc3c(c2)OCO3)CC1 | nt | 0 | -20 | 57* | 15
CC(C)(C=O)C1=CC(=O)c2ccccc2C1=O | -5 | -1 | 13 | 56* | -14
Cc1nn(C2CCCO2)c(=O)nc1N (stereo unspecified) | -16 | -1 | -12 | 2 | 4
COc1ccc2[nH]c(=O)c(CN(C(=O)c3ccco3)C3CCCCC3)cc2c1 | -9 | 3 | nt | 94* | -16
OCC1(Cc2ccccc2)CCN(Cc2cnn(-c3ccccc3F)c2)CC1 | 5 | 0 | -5 | 88* | -20
Cc1cccc(C)c1OCC(=O)N(Cc1ccc(N(C)C)cc1)C1CCS(=O)(=O)C1 (stereo unspecified) | -3 | 2 | 5 | nt | -14
CC1C(=O)N(c2ccc(S(=O)(=O)N(C)C)cc2)C1(/C=C/c1ccccc1)C(=O)NC1CCCC1 (stereo unspecified) | 2 | 0 | 0 | 54* | -22
